# High-throughput results as filed in PubChem BioAssay.
# Rad51 HR inh: blocks human Rad51 in homologous recombination | 200,000 compounds, 0.085% hits | inhibition, % at 10 µM | Q06609 | hRad51 DNA strand exchange, fluorescence dequenching;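 active means inhibition above 40% at the single screening dose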
# Target sequence (Q06609 whole entry, looked up): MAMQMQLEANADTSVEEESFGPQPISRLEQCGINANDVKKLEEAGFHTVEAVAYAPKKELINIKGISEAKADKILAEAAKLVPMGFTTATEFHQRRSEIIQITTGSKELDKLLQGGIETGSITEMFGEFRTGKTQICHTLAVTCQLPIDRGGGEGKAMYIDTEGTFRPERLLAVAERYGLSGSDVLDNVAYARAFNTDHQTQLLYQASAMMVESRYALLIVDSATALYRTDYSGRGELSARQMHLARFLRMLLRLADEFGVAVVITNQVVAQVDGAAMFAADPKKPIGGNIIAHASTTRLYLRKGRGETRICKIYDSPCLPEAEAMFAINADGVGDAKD
#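 material = hRad51 filaments on single-stranded DNA | reagent = Donor/quencher-labelled 47-bp dsDNA substrate | compound = 10 µM final, single point | schedule = strand-exchange reaction 15 min at room temperature | measured by = fluorescein emission 520 nm, excitation 485 nm | read-out basis = % inhibition versus plate control and blank means | benchmarks = plate controls and plate blanks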
# Calpain2 inh: inhibitors of pig calpain II; purified calpain II, fluorogenic peptide substrate, 30 min; inhibition, % at 16 µM; 220,000 compounds, 0.37% hits;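 active means inhibition above about 50%, limit read from the data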
# Lmaj promast: reduces viability of Leishmania major promastigotes | resazurin fluorescence viability | inhibition, % at 10 µM | 200,000 compounds, 9% hits; in the data active means inhibition above about 50%;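 further: promastigotes grown with compound for 44 hours at 28 °C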
# WT yeast gro inh: growth inhibition of WT yeast, mitochondrial fusion screen; inhibition, % at 10 µM; 190,000 compounds, 2.1% hits; AID 1362; mitochondrial fusion phenotypic screen, WT strain; in the data active means inhibition above about 58%; tested in S. cerevisiae
# PMI act hi M6P: increases human PMI activity with near-saturating mannose 6-phosphate; P34949; coupled PMI enzyme assay, resazurin fluorescence, 20 min; stronger effect = higher value; 1 = untreated enzyme, 0 = substrate-free blank; activation factor at 20 µM; 190,000 compounds, 0.34% hits;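 active means activation factor of 2 or more at 20 µM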
#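 Material: human phosphomannose isomerase with PGI, G6PDH, diaphorase coupling enzymes; amount: PMI at 15 ng/mL final; also added: Mannose-6-phosphate 1.0 mM (near-saturating) plus 0.22 mM NADP+; incubation: enzyme reaction with compound 20 min at room temperature; signal: resorufin fluorescence (Ex 544/Em 590 nm) from resazurin via diaphorase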
# PMI act: phosphomannose isomerase (human) activation; AID 1214; activation factor at 20 µM; 190,000 compounds, 0.005% hits; purified human PMI, coupled resazurin fluorescence, 20 min; stronger effect = higher value; 1 = vehicle control, 0 substrate-free wells;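 active means activation factor of 2 or more at 20 µM, relative to plate controls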
# Numbers stand for hits; i = inactive; nt = no result given. An excerpt weighted towards active compounds, which were near 9.8% of everything screened.
SMILES,Rad51 HR inh,Calpain2 inh,Lmaj promast,WT yeast gro inh,PMI act hi M6P,PMI act
CCCCCC(=O)Cc1cc(O)cc2c1C(=O)Oc1cc(O)c(C(=O)O)c(CCCCC)c1O2,i,i,nt,nt,nt,nt
CCn1c(C(=O)N2CCCC(C(=O)NCCCc3ccccc3)C2)cc2sccc21 (stereo not drawn),i,i,99,i,i,i
COc1ccc(N)cc1-n1cnnn1,i,i,i,i,i,i
CC(c1ccccc1)N(CC(=O)NC1CCCCC1)S(=O)(=O)c1cccc(C(F)(F)F)c1 (stereo not drawn),i,i,i,69.5,i,i
CCOC(=O)c1cccnc1SCC(=O)N(CC)c1cccc(C)c1,i,i,91,i,i,i
CCc1ccc(C(=O)COC(=O)CNC(=O)COc2ccccc2)cc1,i,i,i,i,i,i
OCCNc1nc(Nc2ccc(Br)cc2)nc2ccccc12,i,i,100,i,i,i
COc1ccc(C)cc1NC(=O)C(OC(=O)CNC(=O)c1ccc(Br)cc1)c1ccccc1 (stereo not drawn),i,i,52.1,i,i,i
CCN(CC)S(=O)(=O)c1ccc(OC)c(NC(=O)c2cc([N+](=O)[O-])ccc2Cl)c1,i,i,i,i,i,i
O=C(Nc1cccc(C(=O)N2CCN(Cc3ccccc3)CC2)c1)c1ccccc1,i,i,75,i,i,i
CCNc1nc(=S)nc(NCc2ccccc2)[nH]1,i,i,i,i,i,i
Cc1ccc(NC(=O)c2cccc(NC(=O)/C=C/c3ccco3)c2)cc1C,i,i,i,i,i,i
S=C1NC(C23CC4CC(CC(C4)C2)C3)=CC(c2ccc3c(c2)OCO3)N1 (stereo not drawn),i,i,i,77,i,i
Cc1cc(Cl)c(S(=O)(=O)Nc2ccc3c(c2)OCCO3)cc1OCC(=O)NC1CCCCC1,i,i,99,i,i,i
O=C(N/N=C/c1ccc[nH]1)c1ccccc1OCc1ccccc1Cl,i,i,i,i,i,i
COc1cc(O)ccc1/C=N/NC(=O)c1ccc([N+](=O)[O-])cc1,i,i,i,i,i,i
Cc1cc(NC(=O)c2ccc([N+](=O)[O-])o2)ccc1NC(=O)c1ccco1,i,i,100,i,i,i
Cc1nn(Cc2ccc([N+](=O)[O-])cc2)c(=O)n1-c1cccc(Cl)c1,i,i,i,i,i,i
C/C(CC(=O)Nc1cc(Cl)ccc1Cl)=N\NC(=O)c1ccccc1Br,nt,i,i,i,i,i
CN1/C(=C/C=N/n2cnnc2)C(C)(C)c2ccccc21,i,i,i,i,i,i
COc1ccc(N2CCCC2=N)c(OC)c1,nt,i,nt,nt,nt,nt
COc1ccc(NC(=O)CCSc2ccc(C)cc2)cc1S(=O)(=O)Nc1ccccc1Cl,i,i,88,i,i,i
CC1(CC(=O)N/N=C/c2ccc(OCc3ccc(Cl)cc3Cl)cc2)OCCCO1,i,i,i,77,i,i
O=C1c2cccc3cccc(c23)C(=O)N1CC1CCN(CC(O)COCc2ccc3c(c2)OCO3)CC1 (stereo not drawn),i,i,90,i,i,i
CCOc1cc2[nH]c(=S)n(CCN3CCCCC3CC)c(=O)c2cc1OCC (stereo not drawn),i,i,i,i,i,i
SMILES,Rad51 HR inh,Calpain2 inh,Lmaj promast,WT yeast gro inh,PMI act hi M6P,PMI act
O=C(Cc1ccc(-n2c(=O)c3sccc3n(CC(=O)Nc3ccccc3F)c2=O)cc1)NCc1ccco1,i,i,i,i,i,i
CC(=O)c1ccc(N2CCN(C(=O)C3CCCN(S(=O)(=O)c4c(C)[nH]c(=O)[nH]c4=O)C3)CC2)cc1 (stereo not drawn),i,i,i,i,i,i
N#C/C(=C(/O)CCl)c1nc2ccccc2[nH]1,i,i,i,i,i,i
CCC(Sc1nc2ccccc2o1)C(=O)Nc1nnc(C)s1 (stereo not drawn),i,i,55.5,i,i,i
O=C(Cn1cnc2ccccc2c1=O)Nc1nc2ccccc2s1,i,i,i,i,i,i
NC(=O)c1nsc(C(=O)N(CC(=O)NC2CCCC2)c2cnc3ccccc3c2)c1N,i,i,nt,nt,nt,nt
O=[N+]([O-])c1ccc(/C=N/NC(=S)Nc2ccccc2)o1,i,i,50.4,i,i,i
COc1ccccc1NC(=S)N1CCN(Cc2ccc3c(c2)OCO3)CC1,i,i,96,i,i,i
C=C(C)C1CC=C(C)/C(=N/NC(=O)c2ccc(NC(=O)CCC)cc2)C1 (stereo not drawn),i,i,100,i,i,i
Cc1ccc(C)n1-c1cccc(NC(=O)c2ccccc2)c1,nt,i,76,i,i,i
C=CCCc1ccc(C#N)c(SCc2c(C(=O)OCC)c3cc(OC(C)=O)c(Br)cc3n2C)n1,i,i,64,i,i,i
Cc1sc2nc(CN3CCCC3)nc(N3CCN(S(=O)(=O)c4cccs4)CC3)c2c1C,i,i,56,nt,i,i
COc1ccc(Cn2c(O)c(C=Nc3ccccc3)c3ccccc3c2=O)cc1,i,i,i,i,i,i
Cc1cccc(C)c1NC(=S)N(Cc1ccccc1)Cc1cccs1,i,i,58,73,i,i
CCOc1ccc(CN2CCN(CC3=Cc4cccc(OC)c4OC3)CC2CCO)cc1 (stereo not drawn),i,i,78.3,i,nt,nt
COc1ccc(/C=C2\SC(=O)N(CC(=O)NN3CCN(C)CC3)C2=O)cc1OC,i,i,nt,nt,nt,nt
C=CCNc1nc(C(=O)OCC)nc2ccccc12,i,i,i,i,i,i
CN(C)C(=O)N(CCCN1CCOCC1)Cc1cccc2ccccc12,i,i,nt,nt,nt,nt
COc1cc(CNCCO)cc(Cl)c1OCc1ccc(Cl)cc1Cl,i,i,100,i,i,i
O=c1c2ccccc2c(C=NCc2ccccn2)c(O)n1-c1ccccc1,i,i,i,i,i,i
COC(=O)c1sc(C(C)(C)C)cc1CSc1ccccc1,i,i,nt,nt,nt,nt
N#CC1=C(N)OC2=C(C(=O)CCC2)C1c1ccccc1 (stereo not drawn),i,i,i,i,i,i
CN(C)Cc1nc2ccccc2c(=O)n1Cc1nc(-c2cccc([N+](=O)[O-])c2)cs1,i,i,51.8,i,i,i
COc1ccc(OC2C(=O)N(Cc3ccc(F)cc3)C2c2ccc(OC)c(OC)c2)cc1 (stereo not drawn),i,i,i,i,i,i
CCOC(=O)c1c(NC(=O)CCN2CCOCC2)sc(C)c1-c1ccccc1,nt,i,52,i,i,i
Cc1ccccc1NC(=S)N(Cc1cccnc1)Cc1ccco1,i,i,97,i,i,i
C=CCn1c(CCC(=O)Nc2ccc(C)c(Cl)c2)nnc1SCC(=O)Nc1ccccc1C,i,i,i,i,i,i
O=[N+]([O-])c1ccc(C2OCCO2)cc1CS(=O)(=O)c1ccccc1,i,i,i,i,i,i
